In ChEMBL document CHEMBL4321805, “A Conformational Restriction Strategy for the Identification of a Highly Selective Pyrimido-pyrrolo-oxazine mTOR Inhibitor” (J Med Chem, 2019):
pKd, pKi: −log10 of the molar value.

Columns and labels:
[1] = target: T1, CYP1A1 (Homo sapiens, UniProt P04798); assay: Substrate activity at recombinant human CYP1A1 expressed in baculovirus infected insect cells assessed as parent compound remaining at 1 uM incubated for 60 mins in presence of NADP+-regenerating system by LC-MS analysis; format: ADME; settings: read-out: Stability
T1 sequence (P04798 whole entry): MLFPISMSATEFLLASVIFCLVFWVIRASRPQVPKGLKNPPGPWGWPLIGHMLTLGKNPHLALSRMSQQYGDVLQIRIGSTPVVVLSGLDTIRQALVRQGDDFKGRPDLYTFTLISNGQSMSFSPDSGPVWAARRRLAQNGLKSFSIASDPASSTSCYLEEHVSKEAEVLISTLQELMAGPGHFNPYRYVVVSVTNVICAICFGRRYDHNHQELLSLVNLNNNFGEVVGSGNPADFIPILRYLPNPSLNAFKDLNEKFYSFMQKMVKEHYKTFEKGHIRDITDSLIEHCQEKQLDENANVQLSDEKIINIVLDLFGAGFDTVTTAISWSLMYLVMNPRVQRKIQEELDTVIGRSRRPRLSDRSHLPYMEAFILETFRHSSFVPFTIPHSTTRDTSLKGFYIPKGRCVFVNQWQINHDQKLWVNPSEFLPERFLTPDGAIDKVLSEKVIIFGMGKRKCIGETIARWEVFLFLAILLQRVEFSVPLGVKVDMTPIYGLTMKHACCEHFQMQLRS
Procedure, shortened: (§1)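 Baculovirus/insect-cell Supersomes, each expressing a single human CYP, at 25 pmol/mL. Compound at 1 μM (0.25% DMSO), 37 °C, 60 min. Reactions run with a NADP+-regenerating cofactor mix or, as negative control, without cofactors and glucose-6-phosphate dehydrogenase. Stopped with ACN containing internal standard. Duplicates; % remaining from absolute amounts.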

[2] = target: T2, Phosphatidylinositol 4,5-bisphosphate 3-kinase catalytic subunit delta isoform (Homo sapiens, UniProt O00329); assay: Binding affinity to human wild-type partial length PI3Kdelta (R108 to Q1044 residues) expressed in mammalian expression system by kinome scan assay
T2 sequence (O00329 whole entry): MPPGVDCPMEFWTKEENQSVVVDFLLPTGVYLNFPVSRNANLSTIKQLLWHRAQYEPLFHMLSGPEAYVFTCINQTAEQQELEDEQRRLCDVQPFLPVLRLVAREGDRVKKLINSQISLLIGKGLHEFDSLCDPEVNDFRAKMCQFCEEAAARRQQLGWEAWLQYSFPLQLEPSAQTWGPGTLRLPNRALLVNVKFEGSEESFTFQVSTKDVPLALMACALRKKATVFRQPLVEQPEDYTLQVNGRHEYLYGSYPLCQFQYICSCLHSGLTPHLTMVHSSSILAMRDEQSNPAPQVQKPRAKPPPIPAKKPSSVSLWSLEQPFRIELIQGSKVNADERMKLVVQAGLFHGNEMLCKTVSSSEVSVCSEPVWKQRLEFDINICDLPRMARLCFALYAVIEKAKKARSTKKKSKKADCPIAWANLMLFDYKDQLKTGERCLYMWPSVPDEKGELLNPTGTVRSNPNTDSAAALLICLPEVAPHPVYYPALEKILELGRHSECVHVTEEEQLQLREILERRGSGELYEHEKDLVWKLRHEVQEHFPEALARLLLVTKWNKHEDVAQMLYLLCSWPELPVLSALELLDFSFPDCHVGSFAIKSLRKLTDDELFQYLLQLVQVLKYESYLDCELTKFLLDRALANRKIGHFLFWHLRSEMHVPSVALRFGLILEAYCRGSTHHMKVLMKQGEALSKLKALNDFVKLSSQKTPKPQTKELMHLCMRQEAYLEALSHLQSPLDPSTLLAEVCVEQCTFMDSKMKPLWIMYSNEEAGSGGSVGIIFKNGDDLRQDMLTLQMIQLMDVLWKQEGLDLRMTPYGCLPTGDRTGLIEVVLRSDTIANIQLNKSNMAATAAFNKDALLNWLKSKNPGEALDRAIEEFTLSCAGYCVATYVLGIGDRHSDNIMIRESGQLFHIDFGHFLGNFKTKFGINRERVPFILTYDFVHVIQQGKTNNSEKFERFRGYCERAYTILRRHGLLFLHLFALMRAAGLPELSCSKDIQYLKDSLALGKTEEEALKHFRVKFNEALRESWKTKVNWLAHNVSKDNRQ
Procedure, shortened: (§2)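 DNA-tagged kinases competed against immobilized ligand with an 11-point 3-fold serial dilution starting from 30 μM. Kinase bound measured by qPCR of the DNA tags. Kd from standard dose–response curves with the Hill equation (Hill slope −1); mean of duplicate experiments.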

[3] = target: Serine/threonine-protein kinase mTOR (Homo sapiens, UniProt P42345); assay: Inhibition of alexa fluor 647-labeled kinase tracer 314 binding to recombinant human N-terminal GST-fused mTOR (1360 to 2549 residues) expressed in baculovirus expression system by TR-FRET assay
Procedure, shortened: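 LanthaScreen TR-FRET tracer displacement. GST-fused truncated mTOR (aa 1360–2549) detected with Eu-anti-GST antibody (2 nM). […] Buffer: 50 mM HEPES, 5 mM MgCl2, 1 mM EGTA, 0.01% Pluronic F-127. Ki derived from displacement.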

[4] = target: T3, CYP1A2 (Homo sapiens, UniProt P05177); assay: Substrate activity at recombinant human CYP1A2 expressed in baculovirus infected insect cells assessed as parent compound remaining at 1 uM incubated for 60 mins in presence of NADP+-regenerating system by LC-MS analysis; format: ADME; settings: read-out: Stability; procedure, shortened: as §1
T3 sequence (P05177 whole entry): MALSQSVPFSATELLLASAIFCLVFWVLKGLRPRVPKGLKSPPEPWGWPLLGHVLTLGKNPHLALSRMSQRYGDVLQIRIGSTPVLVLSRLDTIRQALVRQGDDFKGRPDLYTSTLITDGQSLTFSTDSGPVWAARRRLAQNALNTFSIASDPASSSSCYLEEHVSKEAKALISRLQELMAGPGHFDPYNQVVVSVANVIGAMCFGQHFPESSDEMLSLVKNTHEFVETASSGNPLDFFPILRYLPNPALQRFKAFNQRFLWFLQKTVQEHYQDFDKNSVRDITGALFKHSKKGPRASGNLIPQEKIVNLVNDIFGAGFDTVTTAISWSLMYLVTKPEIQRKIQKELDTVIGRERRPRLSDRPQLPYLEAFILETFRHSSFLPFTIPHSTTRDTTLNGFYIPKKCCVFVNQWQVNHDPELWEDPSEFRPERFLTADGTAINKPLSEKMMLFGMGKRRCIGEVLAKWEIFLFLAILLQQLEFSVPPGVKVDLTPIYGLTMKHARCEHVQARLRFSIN

[5] = target: Phosphatidylinositol 4,5-bisphosphate 3-kinase catalytic subunit alpha isoform (Homo sapiens, UniProt P42336); assay: Binding affinity to human wild-type partial length PI3Kalpha (R108 to N1068 residues) expressed in mammalian expression system by kinome scan assay; procedure, shortened: as §2
[6] = target: Phosphatidylinositol 4,5-bisphosphate 3-kinase catalytic subunit gamma isoform (Homo sapiens, UniProt P48736); assay: Binding affinity to human wild-type partial length PI3Kgamma (S144 to A1102 residues) expressed in mammalian expression system by kinome scan assay; procedure, shortened: as §2
[7] = target: T3, CYP1A2; assay: Substrate activity at recombinant human CYP1A2 expressed in baculovirus infected insect cells assessed as parent compound remaining at 1 uM incubated for 60 mins in absence of NADP+-regenerating system by LC-MS analysis; format: ADME; settings: read-out: Stability; procedure, shortened: as §1

Phosphatidylinositol 4,5-bisphosphate 3-kinase catalytic subunit alpha isoform, sequence (P42336 whole entry, the tested form may be a part, canonical isoform): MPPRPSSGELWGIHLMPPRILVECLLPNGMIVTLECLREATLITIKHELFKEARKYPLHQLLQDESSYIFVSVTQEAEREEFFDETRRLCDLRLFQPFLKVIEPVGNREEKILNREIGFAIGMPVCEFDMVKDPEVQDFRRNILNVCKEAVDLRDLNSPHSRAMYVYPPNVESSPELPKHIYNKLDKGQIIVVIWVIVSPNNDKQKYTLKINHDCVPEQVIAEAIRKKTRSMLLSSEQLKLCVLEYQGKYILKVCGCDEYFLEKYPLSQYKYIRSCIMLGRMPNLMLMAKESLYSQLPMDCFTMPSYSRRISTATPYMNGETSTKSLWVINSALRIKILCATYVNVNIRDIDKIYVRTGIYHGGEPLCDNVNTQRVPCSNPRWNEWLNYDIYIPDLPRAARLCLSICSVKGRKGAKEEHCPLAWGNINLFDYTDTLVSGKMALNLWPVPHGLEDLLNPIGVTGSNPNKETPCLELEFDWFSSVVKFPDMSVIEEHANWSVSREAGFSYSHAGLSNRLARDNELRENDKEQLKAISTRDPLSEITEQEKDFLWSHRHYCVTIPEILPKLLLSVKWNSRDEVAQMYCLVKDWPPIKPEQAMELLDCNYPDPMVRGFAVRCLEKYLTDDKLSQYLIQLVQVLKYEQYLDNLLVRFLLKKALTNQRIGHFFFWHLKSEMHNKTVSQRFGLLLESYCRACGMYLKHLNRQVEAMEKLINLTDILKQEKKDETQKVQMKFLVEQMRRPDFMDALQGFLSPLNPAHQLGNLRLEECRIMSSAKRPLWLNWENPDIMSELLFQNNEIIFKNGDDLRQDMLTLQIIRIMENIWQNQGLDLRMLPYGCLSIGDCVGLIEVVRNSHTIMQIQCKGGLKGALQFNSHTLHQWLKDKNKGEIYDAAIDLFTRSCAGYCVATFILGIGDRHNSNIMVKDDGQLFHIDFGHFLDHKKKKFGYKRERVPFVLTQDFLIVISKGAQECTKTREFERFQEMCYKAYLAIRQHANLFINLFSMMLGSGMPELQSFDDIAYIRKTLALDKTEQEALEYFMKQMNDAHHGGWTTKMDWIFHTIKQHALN
Phosphatidylinositol 4,5-bisphosphate 3-kinase catalytic subunit gamma isoform, sequence (P48736 whole entry, the tested form may be a part, canonical isoform): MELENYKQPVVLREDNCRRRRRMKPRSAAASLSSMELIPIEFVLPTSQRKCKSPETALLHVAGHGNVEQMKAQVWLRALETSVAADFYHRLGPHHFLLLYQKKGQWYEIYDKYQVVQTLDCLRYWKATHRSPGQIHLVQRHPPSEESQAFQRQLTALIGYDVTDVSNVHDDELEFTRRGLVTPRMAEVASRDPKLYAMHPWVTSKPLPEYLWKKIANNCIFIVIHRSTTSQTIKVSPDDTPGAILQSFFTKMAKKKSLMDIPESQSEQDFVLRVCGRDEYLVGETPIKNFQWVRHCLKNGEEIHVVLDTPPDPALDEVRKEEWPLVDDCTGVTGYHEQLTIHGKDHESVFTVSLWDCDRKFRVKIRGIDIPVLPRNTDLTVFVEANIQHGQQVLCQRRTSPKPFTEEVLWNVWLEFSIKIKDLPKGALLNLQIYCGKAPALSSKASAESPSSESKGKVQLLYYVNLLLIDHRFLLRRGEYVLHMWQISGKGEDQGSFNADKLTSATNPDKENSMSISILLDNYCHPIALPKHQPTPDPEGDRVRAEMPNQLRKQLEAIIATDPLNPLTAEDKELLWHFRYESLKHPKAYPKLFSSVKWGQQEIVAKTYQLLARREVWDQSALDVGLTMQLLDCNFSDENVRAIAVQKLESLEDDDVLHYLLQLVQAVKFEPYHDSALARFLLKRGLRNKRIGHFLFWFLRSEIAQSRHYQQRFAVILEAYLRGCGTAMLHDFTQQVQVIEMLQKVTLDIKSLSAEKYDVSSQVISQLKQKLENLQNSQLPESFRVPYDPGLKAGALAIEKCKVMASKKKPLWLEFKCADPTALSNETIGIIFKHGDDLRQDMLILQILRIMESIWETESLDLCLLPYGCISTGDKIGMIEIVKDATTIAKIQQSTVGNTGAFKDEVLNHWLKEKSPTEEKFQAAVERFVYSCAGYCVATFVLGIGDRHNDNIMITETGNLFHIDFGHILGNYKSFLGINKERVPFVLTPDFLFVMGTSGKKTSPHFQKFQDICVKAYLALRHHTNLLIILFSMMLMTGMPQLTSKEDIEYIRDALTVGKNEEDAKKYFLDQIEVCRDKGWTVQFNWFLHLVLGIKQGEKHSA

| remaining at 1 h, 1 µM [1] [%] | pKd [2] | pKi [3] | remaining at 1 h, 1 µM [4] [%] | pKd [5] | pKd [6] | remaining at 1 h, 1 µM [7] [%] | Compound |
| --- | --- | --- | --- | --- | --- | --- | --- |
| 51 | 5.72 | 8.60 | 73 | 6.92 | 5.74 | 91 | C[C@@H]1COCCN1c1nc(-c2cnc(N)nc2)nc2c1C[C@@H]1COCCN21 |
| 77 | 4.92 | 8.10 | 92 | 5.80 | 4.96 | 91 | C[C@@H]1COCCN1c1nc(-c2cnc(N)cn2)nc2c1C[C@@H]1COCCN21 |
| – | 5.21 | 7.89 | – | 6.21 | 5.06 | 94 | C[C@@H]1COCCN1c1nc(-c2ccc(N)nc2)nc2c1C[C@@H]1COCCN21 |
